Assay outcomes (PubChem BioAssay)
Diaph act CS: activates diaphorase or chemically reduces, flagging diaphorase assay artifacts | activation factor at 20 µM | hit rate 0.005% among 190,000 | Diaphorase/resazurin coupled assay, resorufin fluorescence, 16 min; stronger effect = higher value; 1 = vehicle wells, 0 = NADH-free wells;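 active = diaphorase activity raised at least twofold by the compound at 20 µM; inactive = activation factor below 2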
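Test system: Clostridium kluyveri diaphorase, purified enzyme. Buffer or medium: 50 mM HEPES pH 7.4 buffer plus MgCl2 and Tween 20. Also added: 0.114 mM NADH and 0.1 mM resazurin, final amounts. Dosing: compound 20 µM once, DMSO 1%. Schedule: 16 min enzyme reaction, ambient temperature. Detection: fluorescence of resorufin, 544 nm excitation, 590 nm emission.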
Avidin fluor: compound fluoresces at 488/530 nm on avidin beads | compound fluorescence 488/530 nm, flow cytometry; stronger effect = higher value | fluorescence (KMESF) at 10 µM | hit rate 0.38% among 220,000; in the data active = fluorescence above about 47
PMI act hi M6P: activators of human phosphomannose isomerase at near-saturating mannose 6-phosphate | coupled PMI enzyme assay, resazurin fluorescence, 20 min; stronger effect = higher value; 1 = untreated enzyme, 0 = substrate-free blank | activation factor at 20 µM | hit rate 0.34% among 190,000 | AID 1216;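 active = activation factor of 2 or more at 20 µM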
Target sequence (P34949 whole entry, looked up): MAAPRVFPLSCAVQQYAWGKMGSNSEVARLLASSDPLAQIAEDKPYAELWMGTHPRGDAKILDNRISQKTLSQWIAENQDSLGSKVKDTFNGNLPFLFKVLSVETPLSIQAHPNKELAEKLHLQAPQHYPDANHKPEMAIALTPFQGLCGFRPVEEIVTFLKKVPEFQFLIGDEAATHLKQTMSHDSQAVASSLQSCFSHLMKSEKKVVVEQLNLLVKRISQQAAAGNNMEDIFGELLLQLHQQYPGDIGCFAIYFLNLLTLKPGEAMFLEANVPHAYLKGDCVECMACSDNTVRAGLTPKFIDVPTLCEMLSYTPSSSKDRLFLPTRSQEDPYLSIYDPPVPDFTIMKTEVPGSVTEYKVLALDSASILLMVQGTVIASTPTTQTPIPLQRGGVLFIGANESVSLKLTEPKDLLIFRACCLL
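Material: human phosphomannose isomerase with PGI, G6PDH, diaphorase coupling enzymes / Reagent: Man-6-P substrate 1.0 mM / Dosing: single compound dose of 20 µM, 1% DMSO final / Incubation: enzyme reaction with compound 20 min at room temperature / Signal: resorufin fluorescence (Ex 544/Em 590 nm) from resazurin via diaphorase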
PMI act: increases human mannose-6-phosphate isomerase activity; activation factor at 20 µM; hit rate 0.005% among 190,000; P34949; purified human PMI, coupled resazurin fluorescence, 20 min; stronger effect = higher value; 1 = vehicle control, 0 substrate-free wells;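 active = activation factor of 2 or more at 20 µM, relative to plate controls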
GSH bead fluor: compound fluoresces at 488/530 nm on GSH beads. fluorescence (KMESF) at 10 µM. GSH beads flow cytometry, compound fluorescence 488/530 nm; stronger effect = higher value. hit rate 0.25% among 190,000. AID 1776; in the data active = fluorescence above about 89;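 also: glutathione beads carrying GST-tagged Bcl family fusion proteins plus one bare bead set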
p47phox inh: blocks human p47phox regulatory protein of NADPH oxidases; p47phox/p22phox peptide binding, fluorescence polarization, 2 h; hit rate 0.53% among 220,000; inhibition, % at 24.7 µM; AID 1274;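 active = inhibition above about 30%, limit read from the data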
Numbers stand for hits; i = inactive; nt = no result shown; + = active, no number. An excerpt weighted towards active compounds, which were near 1.4% of everything screened.

SMILES	Diaph act CS	Avidin fluor	PMI act hi M6P	PMI act	GSH bead fluor	p47phox inh
CC(=O)N(CCN(C(C)=O)c1ccccc1)c1ccccc1	i	i	i	i	i	i
CCOc1ccc(C(=O)N/N=C(\c2ccccc2)c2ccccn2)cc1	i	i	i	i	i	i
COc1ccc(OC)c2[nH]c(=O)c(CCNC(=O)c3ccc(S(=O)(=O)N4CCCC4)cc3)cc12	i	i	i	i	i	i
O=C(N/N=C/c1cn(-c2ccccc2)nc1-c1cccnc1)c1ccc(F)cc1	i	i	i	i	i	i
C=C(C)C1CC=C(C)/C(=N/NC(=O)c2ccc(NC(=O)c3cccc(C)c3)cc2)C1 (centres undefined)	i	i	i	i	i	36.8
CCCn1c(N2CCOCC2)nc2c1c(=O)[nH]c(=O)n2C	i	60	i	i	i	i
Cn1nnc2cc(C(=O)Nc3ccccc3)ccc21	i	i	i	i	i	i
Cc1cc(C)c2c(=O)n(CC(=O)Nc3ccc(Cl)cc3)sc2n1	nt	i	nt	nt	nt	i
CCOC(=O)C1CCN(c2nc3ccccc3n2CC(=O)c2ccccc2)CC1	i	i	i	i	i	i
CC1(C)CC(=O)c2cc(C(=O)Nn3cnnc3)c(=O)n(-c3ccccc3)c2C1	i	i	i	i	i	i
CCN(CC)c1ccc(/C=c2\sc3nnc(-c4ccccc4Cl)n3c2=O)cc1	i	i	i	i	104	i
COCCCNC(=S)NCCCNc1nc2cc3c(cc2cc1C#N)OCO3	i	i	2.1	i	i	i
Cc1c(NC(=O)C23CC4CC(CC(C)(C4)C2)C3)c(=O)n(-c2ccccc2)n1C	i	i	i	i	i	i
Cc1ccc2[nH]c(C(=O)O)c(NC(=O)CN3CCN(c4cccc(C)c4C)CC3)c2c1	i	i	i	i	i	i
Cc1ccccc1N/N=C/c1sc(=O)n(Cc2cccc(C(=O)O)c2)c1Cl	nt	i	nt	nt	nt	i
CCCn1c(N2CCN(C)CC2)nc2c1c(=O)[nH]c(=O)n2C	i	i	i	i	i	i
O=C(OCc1ccc(Cl)cc1)c1cnccn1	i	i	i	i	i	i
COc1ccc2cc3cc(C(=O)NCCCN4CCc5ccccc5C4)sc3nc2c1	i	i	i	i	i	73
COc1cccc2c(=O)n(CC(=O)N3CCCCC3)ccc12	i	i	i	i	i	i
N#Cc1nc(-c2ccc(OCc3ccccc3)cc2)oc1N1CCC(C(N)=O)CC1	i	i	i	i	i	55
COc1ccc(C(=O)/C=C2\NCC3c4ccccc4CCN3C2=O)cc1 (centres undefined)	i	i	2.4	i	i	i
COC(=O)c1cc2c(ccn2-c2ccc(F)cc2)n1C(C)C	i	52	i	i	i	i
CC(C)(C)N=C1C([N+](=O)[O-])=CC=C2C1=NC1(CCCCC1)N2O	i	i	i	i	i	i
CCCN1C=CC(=C/C=C(\C#N)C(=O)OCC)C=C1	i	i	i	i	i	i
O=C(COC(=O)c1ccc(S(=O)(=O)N2CCCC2)cc1)Nc1ccc(N2CCOCC2)cc1	i	i	i	i	i	i
SMILES	Diaph act CS	Avidin fluor	PMI act hi M6P	PMI act	GSH bead fluor	p47phox inh
Cc1ccc(C)c2[nH]c(=O)c(C(c3nnnn3Cc3ccccc3)N3CCc4ccccc4C3)cc12 (centres undefined)	i	i	i	i	266	i
COc1ccc(CCNC(=O)c2cc(-c3ccc(C)c(C)c3O)n[nH]2)cc1OC	i	i	i	i	i	i
O=C(c1ccc(N2CCOCC2)nc1)N1CCCCC1	i	i	i	i	i	i
CCOc1ccc(C(=O)NC2CC3CCCC(C2)N3CC(C)C)cc1 (centres undefined)	i	i	i	i	i	i
COc1ccc(NS(=O)(=O)c2cccc(C(=O)N/N=C/c3ccc(O)cc3)c2)cc1	i	i	i	i	i	i
Cc1ccc(/C(CSc2nccn2-c2ncc(C(F)(F)F)cc2Cl)=N\O)cc1	i	i	i	i	i	+
CC1=NN(c2ccccc2)C(=O)/C1=C/C=C/c1ccc(N(C)C)cc1	i	i	i	i	i	44.1
CCOc1cc2oc(=O)c3c(c2cc1Cl)CCC3	i	74	i	i	i	i
Nc1nc(N2CCOCC2)nc(N(c2ccccc2)c2ccccc2)n1	i	i	i	i	i	i
CCCCNC(=O)COC(=O)CCC(=O)c1ccc(F)cc1	i	i	i	i	266	i
C=C(C)C1CC=C(C)/C(=N/NC(=O)c2cccc([N+](=O)[O-])c2)C1 (centres undefined)	i	i	i	i	i	i
CC(C)C(OC(=O)c1cc2sccc2n1C)C(=O)NCC1CCCO1 (centres undefined)	i	i	i	i	254	i
O=C1CC(SC(=Nc2ccccc2)Nc2ccccc2)C(=O)N1c1ccc(Cl)cc1 (centres undefined)	i	i	i	i	i	i
O=C(Nc1ccc(Br)cc1Cl)Nn1cnnc1	i	i	i	i	i	i
CC(C)Cc1cc(CN2CCC(CO)(Cc3cccc(C(F)(F)F)c3)CC2)[nH]n1	i	i	i	i	i	+
COc1ccc(-c2cc(C(F)(F)F)c(C#N)c(SCC(=O)Nc3ccccc3C#N)n2)cc1	i	49	i	i	i	i
O=C(NCc1ccco1)C(=O)c1c[nH]c2ccccc12	i	i	i	i	i	i
O=C(/C=C/NCC(=O)c1ccccc1)c1ccc(Br)cc1	i	i	2.1	i	i	i
CN(c1ccccc1C(=O)Nc1ccc(F)c(Cl)c1)S(C)(=O)=O	i	i	i	i	i	i
Cc1cccc(C)c1NC(=S)NCCCN1CCCC1=O	i	i	i	i	i	i
Cn1c(CCNC(=O)c2ccccc2F)nnc1SCC(=O)Nc1ccccc1F	i	i	i	i	i	i
COc1ccccc1NS(=O)(=O)c1cccc(NC(=O)NC2CCCCC2)c1	i	i	i	i	i	i
O=C(N=Nc1c(O)[nH]c2ccc(Cl)cc12)c1cc(-c2cccs2)nc2ccccc12	i	i	i	i	i	70
COc1cccc(C(=O)NC2CC3CCCC(C2)N3CC(=O)Nc2ccccc2)c1 (centres undefined)	i	i	i	i	i	58.2
COc1cc2c(cc1NC(=O)CSc1nnc(Cc3cccs3)n1C)oc1ccccc12	i	105	i	i	i	i
CC(C)Oc1ccc(C(=O)Nc2ccc(N3CCCC3)cc2)cc1	i	i	i	i	i	34
O=C(CSc1nnc(-c2ccco2)o1)NC1CC2CCC1C2 (centres undefined)	i	i	i	i	i	i
CCc1ccc(NC(=O)N(CCN2CCOCC2)Cc2ccc3c(c2)CCCN3CC)cc1	i	i	i	i	i	43
CCOc1ccc(-n2nc3c(=O)[nH]nc(C)c3c2C)cc1	i	i	i	i	i	57
